The target in assay [1] is T1, alkaline phosphatase (AlkP) (Homo sapiens, UniProt P05186).
T1 sequence (P05186 18-524): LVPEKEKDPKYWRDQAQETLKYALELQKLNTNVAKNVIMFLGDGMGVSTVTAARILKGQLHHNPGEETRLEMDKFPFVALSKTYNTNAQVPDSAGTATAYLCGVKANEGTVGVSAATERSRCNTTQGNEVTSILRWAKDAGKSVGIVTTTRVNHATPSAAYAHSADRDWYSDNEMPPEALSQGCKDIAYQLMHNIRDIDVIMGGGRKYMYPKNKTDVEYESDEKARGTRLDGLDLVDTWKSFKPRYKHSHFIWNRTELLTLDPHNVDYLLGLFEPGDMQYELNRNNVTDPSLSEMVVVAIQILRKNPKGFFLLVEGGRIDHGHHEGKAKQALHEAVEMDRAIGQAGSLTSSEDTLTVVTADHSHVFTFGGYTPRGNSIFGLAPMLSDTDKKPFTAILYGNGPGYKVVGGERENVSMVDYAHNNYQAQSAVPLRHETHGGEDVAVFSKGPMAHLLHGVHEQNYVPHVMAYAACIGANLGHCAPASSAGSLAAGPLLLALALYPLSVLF
Description: Direct alkaline phosphatase inhibition in cell lysates. The format is biochemical. The note with it: lysates of progesterone-treated cells, 10 μM compound, 15 minutes. The method, boiled down: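 Lysates of cells given 2.5 nM progesterone to induce AlkP were aliquoted and exposed to 10 μM test compound for 15 min. Then added: buffer of 100 mM diethanolamine pH 9.5, 1 mM MgCl2, 0.4 mM CSPD chemiluminescent substrate and 1X Emerald II enhancer. After 1 h at room temperature, luminescence was read.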

For assay [2], the system named is endogenous PR-regulated alkaline phosphatase activity in T47D breast cancer cells. Description: Progesterone-induced alkaline phosphatase assay in T47D cells. The format is cell-based, human. As to conditions: by 5 μM. Summed up:
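T47D cells were moved to phenol red-free medium with 10% charcoal-dextran FBS four days ahead. Cells were seeded overnight, then treated 24 h with 2.5 nM progesterone ± test compound in DMSO. Supernatant assayed with CSPD/diethanolamine pH 9.5 buffer, 1 h at RT, luminescence (542 nm). Untreated-compound activity = 100%; ≥3 experiments, mean ± SEM.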

Assay [3] addresses T2, purified full length recombinant human PR-B (Homo sapiens, UniProt P06401).
T2 sequence (P06401 1-933): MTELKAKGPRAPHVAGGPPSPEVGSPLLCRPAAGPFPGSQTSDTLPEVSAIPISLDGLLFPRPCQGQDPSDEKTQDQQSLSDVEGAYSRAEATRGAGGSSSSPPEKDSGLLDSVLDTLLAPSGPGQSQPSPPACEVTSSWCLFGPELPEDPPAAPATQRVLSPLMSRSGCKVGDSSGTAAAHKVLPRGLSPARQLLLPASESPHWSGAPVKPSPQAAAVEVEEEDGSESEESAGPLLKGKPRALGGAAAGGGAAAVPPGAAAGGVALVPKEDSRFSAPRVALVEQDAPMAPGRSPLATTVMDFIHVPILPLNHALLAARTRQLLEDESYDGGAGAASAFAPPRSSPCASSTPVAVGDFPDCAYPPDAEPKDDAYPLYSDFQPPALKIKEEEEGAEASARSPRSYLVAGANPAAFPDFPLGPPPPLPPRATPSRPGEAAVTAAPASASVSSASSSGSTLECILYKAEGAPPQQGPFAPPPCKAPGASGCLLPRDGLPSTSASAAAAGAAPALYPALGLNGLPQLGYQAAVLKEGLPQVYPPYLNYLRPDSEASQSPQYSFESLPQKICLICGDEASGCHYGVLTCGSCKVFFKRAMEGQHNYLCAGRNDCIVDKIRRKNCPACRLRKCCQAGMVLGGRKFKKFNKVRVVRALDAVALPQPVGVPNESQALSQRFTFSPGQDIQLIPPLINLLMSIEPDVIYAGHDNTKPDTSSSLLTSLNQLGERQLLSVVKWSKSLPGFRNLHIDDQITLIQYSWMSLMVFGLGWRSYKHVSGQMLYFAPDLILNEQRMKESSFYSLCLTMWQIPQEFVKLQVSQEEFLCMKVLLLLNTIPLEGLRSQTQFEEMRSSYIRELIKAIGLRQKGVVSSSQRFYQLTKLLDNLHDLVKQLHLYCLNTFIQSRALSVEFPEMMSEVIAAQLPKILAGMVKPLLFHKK
The assay can be described thus: Competitive radiometric receptor binding assay.

The next assay deals with T3, ER (Homo sapiens, UniProt P03372).
T3 sequence (P03372 1-595): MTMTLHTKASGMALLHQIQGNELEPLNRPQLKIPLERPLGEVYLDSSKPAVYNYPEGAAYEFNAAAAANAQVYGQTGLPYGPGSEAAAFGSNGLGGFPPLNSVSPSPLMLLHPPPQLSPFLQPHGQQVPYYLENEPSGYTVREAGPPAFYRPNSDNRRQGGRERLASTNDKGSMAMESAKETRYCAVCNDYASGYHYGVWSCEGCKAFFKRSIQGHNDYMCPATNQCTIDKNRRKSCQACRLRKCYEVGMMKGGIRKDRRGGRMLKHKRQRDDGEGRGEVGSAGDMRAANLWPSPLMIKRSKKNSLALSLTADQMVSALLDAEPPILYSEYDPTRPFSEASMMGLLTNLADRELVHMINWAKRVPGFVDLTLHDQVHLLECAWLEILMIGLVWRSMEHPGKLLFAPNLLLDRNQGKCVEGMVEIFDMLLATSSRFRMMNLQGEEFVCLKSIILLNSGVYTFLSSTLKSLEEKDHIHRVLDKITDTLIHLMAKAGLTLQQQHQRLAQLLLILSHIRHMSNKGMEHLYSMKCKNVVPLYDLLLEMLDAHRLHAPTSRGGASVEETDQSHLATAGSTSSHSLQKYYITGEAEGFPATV
The assay can be described thus: ER reporter gene assay. In kind it is cell-based. As to conditions: 10 μM compound, 5 nM estradiol, 24 h; % of maximal luciferase activity (100%).

Assay [4] has as its target purified luciferase protein (Photinus pyralis, UniProt P08659). The assay can be described thus: Enzyme inhibition assay with purified luciferase protein. The format is biochemical. The note with it: 0.05 ng pure luciferase protein, 10 μM compound. The method, boiled down: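 Purified firefly luciferase was used at a final 0.01 ng/μl in OneGlo buffer, with test compound diluted to 10 μM in buffer. After adding BrightGlo luciferase reagent, samples were held 5 min and luminescence measured.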

A further assay deals with T4, PR (Homo sapiens, UniProt P06401).
T4 sequence (P06401 165-933 limits assumed): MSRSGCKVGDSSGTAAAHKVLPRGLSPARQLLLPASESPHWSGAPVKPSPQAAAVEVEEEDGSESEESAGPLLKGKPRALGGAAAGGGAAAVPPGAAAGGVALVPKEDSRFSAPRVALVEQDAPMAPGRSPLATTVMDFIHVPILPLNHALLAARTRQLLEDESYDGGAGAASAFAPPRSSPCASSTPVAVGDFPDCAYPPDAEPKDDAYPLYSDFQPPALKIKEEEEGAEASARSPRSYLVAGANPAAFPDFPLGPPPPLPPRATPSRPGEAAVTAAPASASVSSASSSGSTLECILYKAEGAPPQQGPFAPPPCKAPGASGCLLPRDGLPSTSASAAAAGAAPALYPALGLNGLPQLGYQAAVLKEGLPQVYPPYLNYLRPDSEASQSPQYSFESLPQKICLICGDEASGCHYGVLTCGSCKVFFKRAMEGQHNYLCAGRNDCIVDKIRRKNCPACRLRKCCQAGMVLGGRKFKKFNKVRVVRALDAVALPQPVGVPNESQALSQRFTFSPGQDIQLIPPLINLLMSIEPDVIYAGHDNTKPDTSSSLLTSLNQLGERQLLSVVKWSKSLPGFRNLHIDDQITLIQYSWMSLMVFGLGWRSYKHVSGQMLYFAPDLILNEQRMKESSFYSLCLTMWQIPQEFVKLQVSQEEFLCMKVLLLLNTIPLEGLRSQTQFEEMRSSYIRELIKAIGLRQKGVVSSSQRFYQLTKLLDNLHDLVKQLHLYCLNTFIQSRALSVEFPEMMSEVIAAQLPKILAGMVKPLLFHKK
The assay can be described thus: PR reporter gene assay. In kind it is cell-based. In general terms: In a reporter assay the amount or activity of a reporter protein is the signal.

In a further assay the test system is pS2 mRNA. Description: qRT-PCR of 17β-estradiol-induced pS2 mRNA. In kind it is cell-based. As to conditions: 2 hours; compound 51 at 5 μM. On the technique in general: Quantitative PCR measures a nucleic acid by following its amplification.
Assay [5] deals with alkaline phosphatase mRNA. The assay can be described thus: qRT-PCR of progesterone-induced alkaline phosphatase mRNA. In kind it is cell-based, human. As to conditions: 10 nM P, 24 h.

This note sets out measurements from PMC3384716 (Steroids, 2012).

Chain of purified luciferase protein (P08659 whole entry): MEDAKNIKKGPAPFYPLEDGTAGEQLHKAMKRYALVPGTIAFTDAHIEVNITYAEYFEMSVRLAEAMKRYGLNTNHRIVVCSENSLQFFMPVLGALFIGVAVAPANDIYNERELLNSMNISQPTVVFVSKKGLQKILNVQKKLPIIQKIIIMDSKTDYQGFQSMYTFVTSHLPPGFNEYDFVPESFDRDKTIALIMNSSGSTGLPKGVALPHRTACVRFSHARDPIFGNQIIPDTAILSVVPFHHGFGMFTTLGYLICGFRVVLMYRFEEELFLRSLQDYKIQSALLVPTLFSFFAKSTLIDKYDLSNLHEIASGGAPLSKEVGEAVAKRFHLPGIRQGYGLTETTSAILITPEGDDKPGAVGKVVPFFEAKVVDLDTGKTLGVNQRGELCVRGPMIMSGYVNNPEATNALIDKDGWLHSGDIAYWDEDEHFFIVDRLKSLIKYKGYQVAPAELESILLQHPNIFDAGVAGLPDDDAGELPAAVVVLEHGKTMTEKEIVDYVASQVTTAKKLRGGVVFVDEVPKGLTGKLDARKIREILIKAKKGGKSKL

On to `CCC(CC)CSc1nc2c([nH]1)c(=S)n(C)c(=O)n2C` [Compound 51, 6-thio-8-(2-ethylbutyl)thiotheophylline], for which the “direct inhibition of alkaline phosphatase activity in lysates” value in assay [1] is “failed to significantly inhibit activity”. Also, the “inhibition of progesterone-induced AlkP activity at 5 μM” value in assay [2] is on record as “complete inhibition”. Further, the “fold weaker binding to PR than R5020” value in assay [3] (10 nM tritiated R5020, 10 nM PR-B, 18-24 h at 0°C) is on record as 4,700 fold. Further, in assay [3] (at functionally significant concentrations), the “ability to compete with radio-labeled R5020 for binding to PR” value was “little or no ability to compete”. Also, on ER, the “Reporter Assay (% Activity) ER” value is reported as 54%. In addition, the “direct inhibition of luciferase enzymatic activity” value in assay [4] is “did not inhibit”. Besides, the agonist activity entry at PR (concentrations of 30 μM and higher) is recorded as “no observed agonist activity”. Moreover, the “fold more potent inhibitor of PR than GR” value at PR (same T47D cells, same MMTV-luciferase reporter) came out at 6.1 fold. For the same compound, the “effect on 17β-estradiol induction of pS2 mRNA” value in the assay with pS2 mRNA was “no effect”. The “inhibition of progesterone induction of AlkP mRNA” value in assay [5] (5 μM compound) is given as 74%. In assay [5] (10 μM compound), the “inhibition of progesterone induction of AlkP mRNA (in words)” value was “completely blocked”.
